Neddyl block: inhibitors of cullin neddylation, primary screen, biochemical, TR-FRET, uHTS, NAE and Ubc12; NEDD8-conjugating enzyme Ubc12 (Homo sapiens) + NEDD8-activating enzyme E1 regulatory …; calls only at 25 µM; hit rate 0.58% among 360,000; AID 651699, 2012; in the data active = inhibition above about 36%
proCasp3 act: activators of human procaspase-3 D3A mutant, primary screen, biochemical, absorbance, PC-3 D3A mutant, single concentration; Caspase-3 (Homo sapiens), P42574; recombinant procaspase-3 D3A, Ac-DEVD-pNA absorbance 405 nm; activation, % at 8.5 µM; hit rate 0.11% among 330,000;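 active = activation above the mean of all tested compounds plus 3 SD, cut at about 21% in these data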;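 note: 0% = DMSO alone and 100% = DMSO wells spiked with extra 5 µM PC-3 D3A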
Target sequence (P42574 whole entry D9A/D28A/D175A): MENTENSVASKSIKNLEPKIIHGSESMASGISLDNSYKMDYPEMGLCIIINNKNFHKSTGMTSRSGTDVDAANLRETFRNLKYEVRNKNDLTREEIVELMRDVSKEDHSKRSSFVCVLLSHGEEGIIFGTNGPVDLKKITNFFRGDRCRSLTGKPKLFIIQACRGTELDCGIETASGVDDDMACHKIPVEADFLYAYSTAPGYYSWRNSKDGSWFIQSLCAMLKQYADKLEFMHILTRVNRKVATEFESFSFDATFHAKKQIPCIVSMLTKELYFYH
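Assay system – Procaspase-3 D3A mutant · Benchmarks – DMSO low control, extra-enzyme high control · Technique – 405 nm absorbance of p-nitroaniline, reads at 0 and 120 min · Doses – 8.5 µM nominal · Measure – % activation between DMSO and enzyme-spiked controls · Also added – Ac-DEVD-pNA chromogenic peptide substrate · Schedule – 1 h compound preincubation, 2 h substrate hydrolysis at 25 °C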
procasp7 counter: procaspase-7 activators, primary screen, counter-screen for procaspase-3 activator project, biochemical, absorbance, HTS, human | Caspase-7 (Homo sapiens), P55210 | recombinant procaspase-7, Ac-DEVD-pNA absorbance 405 nm; D23A/D198A/D206A triple mutant, cannot self-cleave; scale: DMSO 0, 5 µM enzyme 100 | activation, % at 8.5 µM | hit rate 0.093% among 330,000;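 active = percent activation above the screen-wide mean plus 3 SD, cut at about 25% in these data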
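Replicates: singlicate. Assay system: Procaspase-7 triple mutant (PC-7 D3A). Signal: 405 nm absorbance of p-nitroaniline. Times: 1 h preincubation, 2 h reaction. Buffer or medium: Zinc-free HEPES pH 7.4 with 300 mM NaCl, 0.01% Triton X-100. Also added: DEVD-pNA substrate. Benchmarks: DMSO wells as 0%, DMSO with 5 µM added PC-7 as 100%.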
proKLK7 act: proKLK7 zymogen activators, primary screen, biochemical, fluorescence intensity; Kallikrein-7 (Homo sapiens), P49862; purified proKLK7, EDANS-DABCYL substrate fluorescence; 100% is mature enzyme control, 0% vehicle; activation, % at 7 µM; hit rate 0.9% among 370,000; AID 652039, 2013;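 active = activation above the mean of all tested compounds plus 3 SD, computed per campaign excluding outliers beyond control limits, cut at about 13% in these data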
Target sequence (P49862 whole entry, looked up): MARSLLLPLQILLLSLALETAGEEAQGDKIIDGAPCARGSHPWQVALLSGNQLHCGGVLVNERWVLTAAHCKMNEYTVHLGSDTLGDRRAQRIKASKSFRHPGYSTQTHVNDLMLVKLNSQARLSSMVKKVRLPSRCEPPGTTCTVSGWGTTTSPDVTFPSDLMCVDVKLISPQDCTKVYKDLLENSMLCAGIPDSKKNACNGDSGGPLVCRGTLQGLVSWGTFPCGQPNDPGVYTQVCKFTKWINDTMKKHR
Neddyl conf: blockade of NEDD8 conjugation to cullin – biochemical, TR-FRET, single concentration, confirmation; shares compounds with Neddyl block; TR-FRET cullin neddylation biochemical assay; calls only at 25 µM; hit rate 13% among 1,800; AID 652217, 2013; in the data active = inhibition above about 40%;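 note: neddylation substrate is the cullin 1 ring ligase complex with SKP2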
* = called active by the depositor; i = inactive; x = not tested or not shown; + = active, no number. Hits are enriched below; roughly 1.6% of the tested compounds scored in any of these assays.

SMILES	Neddyl block	proCasp3 act	procasp7 counter	proKLK7 act	Neddyl conf
COc1ccc2c(c1)CCCN2C(=O)C1CCCN(S(=O)(=O)c2cccs2)C1 (stereo not given)	x	x	x	1	x
CC1CCN(S(=O)(=O)c2ccc3c(c2)C(=NO)c2cc(S(=O)(=O)N4CCC(C)CC4)ccc2-3)CC1	+	11	-1	0	i
Cc1ccc(CN2C(=O)c3ccccc3NC2c2ccccn2)cc1 (stereo not given)	x	9	0	4	x
COc1ccc(/C=N/NC(=O)c2ccccc2O)cc1Cn1cc(Cl)cn1	+	1	6	-1	+
CCN(CC)CCNC(=O)c1cn(CC)c2cc(N3CCN(C)CC3)c(F)cc2c1=O	+	1	-6	5	x
O=C(CSc1nnc2ccc(-c3ccc(F)cc3)nn12)NCC1CCCO1 (stereo not given)	+	-1	4	3	x
O=S(=O)(Nc1nc2ccccc2nc1Nc1ccc2c(c1)OCO2)c1ccc(F)cc1	+	9	2	0	i
COC(=O)C1=C(C)NC2=C(C(=O)CCC2)C1c1ccc(-c2ccsc2C(=O)OC)o1 (stereo not given)	+	-6	-1	-14	x
Cc1cccc(-c2cccc3nccn23)c1	x	x	x	11	x
COc1cc(/C=C/C(=O)N(C)CC(=O)Nc2ccccc2SC)cc(OC)c1OC	+	2	12	2	i
O=c1oc2ccccc2cc1-c1cn2ccccc2n1	i	-16	-9	1	x
N#CC1=C(N)Oc2cc(N)ccc2C1c1ccc(F)cc1 (stereo not given)	i	-10	-19	3	x
COCCn1nnnc1CN(Cc1cccnc1)Cc1cc2cc(OC)ccc2[nH]c1=O	+	x	x	1	i
Cc1ccc(-n2nnnc2-c2cccs2)cc1[N+](=O)[O-]	+	1	8	0	i
CCOC(=O)N1CCC(Nc2cc(C)nc3c(-c4ccccc4OC)c(C)nn23)CC1	+	4	2	2	i
COc1ccc(OC)c2[nH]c(=O)c(CCNC(=O)c3ccc4c(c3)OCO4)cc12	+	6	-5	0	i
O=C1C2CC3N1CCC31c3ccccc3-n3c1c2ccc3=O (stereo not given)	+	x	x	6	+
Cc1cc(C2C(C#N)=C(N)OC3=C2C(=O)CCC3)c(C)s1 (stereo not given)	i	5	-11	-1	x
Nc1ccc2nc(C3CCCCC3)[nH]c2c1	i	5	3	0	x
O=C1C2C(CC3c4ccccc4CCN32)CN1c1ccccc1 (stereo not given)	x	x	x	-24	x
COc1ccc(CNC2CCCCC2C)c(OC)c1 (stereo not given)	+	-2	-1	x	x
Fc1ccc(-c2csc(Nc3ccccn3)n2)cc1	i	-3	9	0	x
Cc1cc(OC(=O)c2ccccc2Cl)c([N+](=O)[O-])c(=O)[nH]1	i	-3	-3	0	x
COCCCNC(=O)CSc1nnc(-c2ccncc2)n1-c1ccc(OC)cc1	x	x	x	1	x
O=C(CSc1cccc2cccnc12)N/N=C/c1cccc(O)c1	+	1	-2	0	i
SMILES	Neddyl block	proCasp3 act	procasp7 counter	proKLK7 act	Neddyl conf
NC(=O)c1nsc(C(=O)N(CCc2ccccc2)C(C(=O)NC2CCCC2)c2ccco2)c1N (stereo not given)	+	-125	-92	-1	i
COC(=O)c1ccc(NC(=S)NC(=O)c2c(Cl)cnn2C)cc1	i	3	-7	0	x
Cc1cccc(NC(=O)OC2CC3CC2[C@H]2CCCCN2C3)c1 (stereo not given in full)	x	x	x	-1	x
Cc1ccc(CNC(=O)c2ccc3c(=O)c(O)c(-c4ccc(C)cc4)[nH]c3c2)cc1	i	10	13	-6	x
COc1ccc2nc(NC(=O)c3c(C)noc3C)sc2c1	+	-9	6	4	i
COc1ccc(-n2c(COc3ccc(C)cc3)nnc2SCC(=O)c2ccc(-c3ccccc3)cc2)cc1	x	x	x	0	x
Cc1cc(-c2ccccc2)nc2oc(C(=O)NN)c(N)c12	+	-17	-6	-59	+
COc1ccc(C(=O)OCCN2CCN(C3CN(Cc4cn(Cc5cccc(C)c5)nn4)S(=O)(=O)C3)CC2)cc1OC (stereo not given)	x	x	x	0	x
Cc1cc(C)c2c(N)c(C(=O)c3ccccc3)sc2n1	+	-6	-35	0	+
COc1ccc(NC(=O)N(C)[C@H]2C[C@H]3c4[nH]c5ccc(-c6ccc(OC)cc6)cc5c4CCN3C(=O)[C@H]2[C@H](C)O)cc1	x	x	x	2	x
O=C(Oc1cc(=O)oc2ccccc12)c1ccco1	i	-5	-7	0	x
COc1ccc2cc3cc(C(=O)NCCN4CCc5ccccc5C4)sc3nc2c1	+	9	3	-7	i
O=c1ccc2cc3c(-c4ccccc4)coc3cc2o1	+	x	x	-8	i
COc1ccc(O)c(CN2CCCC(N3CCc4ccccc4C3)C2)c1 (stereo not given)	i	x	x	0	x
CCCCN(C)C(=O)CCC(=O)Nc1ccc2nc(N3CCN(C)CC3)cc(C)c2c1	+	4	10	2	i
COC(=O)C1=C(NC(=O)c2ccccc2C)CCS1	i	5	-5	1	x
COCc1cc(C)nc(NC2CC(C)(C)NC(C)(C)C2)c1C#N	+	-1	7	2	+
Cc1ccc(-c2cc(C(=O)NN=Cc3c(O)ccc4ccccc34)[nH]n2)cc1C	x	x	x	-69	x
Cc1ccccc1N=Nc1c(N)[nH]n(-c2ccccc2)c1=O	x	x	x	0	x
COc1ccc(/C=C/C(=O)NC(=S)NNC(=O)c2cc(OC)c(OC)c(OC)c2)cc1	+	3	-2	0	i
O=c1[nH]c2cc3c(cc2cc1CN(Cc1ccc2c(c1)OCO2)Cc1nnnn1CC1CCCO1)OCO3 (stereo not given)	+	-20	-35	2	i
CCN(CC)c1ccc(/C=N\NC(N)=O)cc1	+	3	12	2	i
Cc1c(C)c2ccc(OC(C)C(=O)N3C[C@H]4C[C@@H](C3)c3cccc(=O)n3C4)c(C)c2oc1=O (stereo not given in full)	+	-3	3	0	i
COC(=O)[C@]12C[C@H](CC(=O)NCc3ccc(C)o3)C(=O)N(CCc3ccc(OC)c(OC)c3)C1=C[C@H](C1CCCC1)O[C@@H]2C	x	x	x	0	x

Source: PubChem BioAssay (several laboratories)
